The source made the active and inactive calls. The calls are words filed in the database; no cut-off is given here.
Assays:
Format in all cases: functional, cell-based
SF-539 = experiment: Antiproliferative activity against human SF539 cells at 10 uM incubated for 48 hrs by sulforhodamine B assay
Method in brief: (§1)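 Run by the NCI Developmental Therapeutics Program (Division of Cancer Treatment and Diagnosis) as part of the NCI60 human tumour cell line panel screen. Each compound was tested at a single dose of 10 μM. Results are reported as one-dose mean graphs.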

HOP-62 = experiment: Antiproliferative activity against human HOP62 cells at 10 uM incubated for 48 hrs by sulforhodamine B assay; method in brief: as §1
SNB-75 = experiment: Antiproliferative activity against human SNB75 cells at 10 uM incubated for 48 hrs by sulforhodamine B assay
Method in brief: (§2)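 Run by the NCI Developmental Therapeutics Program (Division of Cancer Treatment and Diagnosis) as part of the NCI60 human tumour cell line panel. Each compound was tested in vitro at a single dose of 10 μM, and the data are reported as one-dose mean graphs across the panel.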

IGROV-1 = experiment: Antiproliferative activity against human IGROV1 cells at 10 uM incubated for 48 hrs by sulforhodamine B assay; method in brief: as §1
TK-10 = experiment: Antiproliferative activity against human TK10 cells at 10 uM incubated for 48 hrs by sulforhodamine B assay; method in brief: as §2
OVCAR-5 = experiment: Antiproliferative activity against human OVCAR5 cells at 10 uM incubated for 48 hrs by sulforhodamine B assay; method in brief: as §1
Malme-3M = experiment: Antiproliferative activity against human MALME-3M cells at 10 uM incubated for 48 hrs by sulforhodamine B assay; method in brief: as §1
SF-268 = experiment: Antiproliferative activity against human SF268 cells at 10 uM incubated for 48 hrs by sulforhodamine B assay; method in brief: as §1
HOP-92 = experiment: Antiproliferative activity against human HOP92 cells at 10 uM incubated for 48 hrs by sulforhodamine B assay; method in brief: as §1
HT-29 = experiment: Antiproliferative activity against human HT-29 cells at 10 uM incubated for 48 hrs by sulforhodamine B assay; method in brief: as §1
RPMI-8226 = experiment: Antiproliferative activity against human RPMI8226 cells at 10 uM incubated for 48 hrs by sulforhodamine B assay; method in brief: as §1
KM12 = experiment: Antiproliferative activity against human KM12 cells at 10 uM incubated for 48 hrs by sulforhodamine B assay; method in brief: as §1
HCT-15 = experiment: Antiproliferative activity against human HCT15 cells at 10 uM incubated for 48 hrs by sulforhodamine B assay; method in brief: as §1
MDA-MB-435 = experiment: Antiproliferative activity against human MDA-MB-435 cells at 10 uM incubated for 48 hrs by sulforhodamine B assay; method in brief: as §1
A498 = experiment: Antiproliferative activity against human A498 cells at 10 uM incubated for 48 hrs by sulforhodamine B assay; method in brief: as §1
SN12C = experiment: Antiproliferative activity against human SN12C cells at 10 uM incubated for 48 hrs by sulforhodamine B assay; method in brief: as §1
SK-OV-3 = experiment: Antiproliferative activity against human SKOV3 cells at 10 uM incubated for 48 hrs by sulforhodamine B assay; method in brief: as §1
Hs-578T = experiment: Antiproliferative activity against human Hs 578T cells at 10 uM incubated for 48 hrs by sulforhodamine B assay; method in brief: as §1
SK-MEL-5 = experiment: Antiproliferative activity against human SK-MEL-5 cells at 10 uM incubated for 48 hrs by sulforhodamine B assay; method in brief: as §1
NCI-H322M = experiment: Antiproliferative activity against human NCI-H322M cells at 10 uM incubated for 48 hrs by sulforhodamine B assay; method in brief: as §1
HCT-116 = experiment: Antiproliferative activity against human HCT116 cells at 10 uM incubated for 48 hrs by sulforhodamine B assay; method in brief: as §1
RXF 393 = experiment: Antiproliferative activity against human RXF393 cells at 10 uM incubated for 48 hrs by sulforhodamine B assay; method in brief: as §1
LOX IMVI = experiment: Antiproliferative activity against human LOXIMVI cells at 10 uM incubated for 48 hrs by sulforhodamine B assay; method in brief: as §1
U-251 = experiment: Antiproliferative activity against human U251 cells at 10 uM incubated for 48 hrs by sulforhodamine B assay; method in brief: as §2
HCC 2998 = experiment: Antiproliferative activity against human HCC2998 cells at 10 uM incubated for 48 hrs by sulforhodamine B assay; method in brief: as §1
NCI-H460 = experiment: Antiproliferative activity against human NCI-H460 cells at 10 uM incubated for 48 hrs by sulforhodamine B assay; method in brief: as §1
DU-145 = experiment: Antiproliferative activity against human DU145 cells at 10 uM incubated for 48 hrs by sulforhodamine B assay; method in brief: as §1
M14 = experiment: Antiproliferative activity against human M14 cells at 10 uM incubated for 48 hrs by sulforhodamine B assay; method in brief: as §1
NCI-H226 = experiment: Antiproliferative activity against human NCI-H226 cells at 10 uM incubated for 48 hrs by sulforhodamine B assay; method in brief: as §1
NCI-H23 = experiment: Antiproliferative activity against human NCI-H23 cells at 10 uM incubated for 48 hrs by sulforhodamine B assay; method in brief: as §1
SW-620 = experiment: Antiproliferative activity against human SW620 cells at 10 uM incubated for 48 hrs by sulforhodamine B assay; method in brief: as §2
NCI-H522 = experiment: Antiproliferative activity against human NCI-H522 cells at 10 uM incubated for 48 hrs by sulforhodamine B assay; method in brief: as §1
CCRF-CEM = experiment: Antiproliferative activity against human CCRF-CEM cells at 10 uM incubated for 48 hrs by sulforhodamine B assay; method in brief: as §1
A549 = experiment: Antiproliferative activity against human A549/ATCC cells at 10 uM incubated for 48 hrs by sulforhodamine B assay; method in brief: as §1
T47D = experiment: Antiproliferative activity against human T47D cells at 10 uM incubated for 48 hrs by sulforhodamine B assay; method in brief: as §2
SK-MEL-2 = experiment: Antiproliferative activity against human SK-MEL-2 cells at 10 uM incubated for 48 hrs by sulforhodamine B assay; method in brief: as §1
SF-295 = experiment: Antiproliferative activity against human SF295 cells at 10 uM incubated for 48 hrs by sulforhodamine B assay; method in brief: as §1
OVCAR-4 = experiment: Antiproliferative activity against human OVCAR4 cells at 10 uM incubated for 48 hrs by sulforhodamine B assay; method in brief: as §1
MDA-MB-468 = experiment: Antiproliferative activity against human MDA-MB-468 cells at 10 uM incubated for 48 hrs by sulforhodamine B assay; method in brief: as §1
MOLT-4 = experiment: Antiproliferative activity against human MOLT4 cells at 10 uM incubated for 48 hrs by sulforhodamine B assay; method in brief: as §1
UACC-62 = experiment: Antiproliferative activity against human UACC62 cells at 10 uM incubated for 48 hrs by sulforhodamine B assay; method in brief: as §2
HL-60(TB) = experiment: Antiproliferative activity against human HL-60(TB) cells at 10 uM incubated for 48 hrs by sulforhodamine B assay
Method in brief: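 Tested within the NCI60 cancer cell line panel screen run by the Developmental Therapeutics Program (Division of Cancer Treatment and Diagnosis, National Cancer Institute). Each stereoisomer was given at a single dose of 10 μM. Results are reported as one-dose mean graphs.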

ACHN = experiment: Antiproliferative activity against human ACHN cells at 10 uM incubated for 48 hrs by sulforhodamine B assay; method in brief: as §1
SK-MEL-28 = experiment: Antiproliferative activity against human SK-MEL-28 cells at 10 uM incubated for 48 hrs by sulforhodamine B assay; method in brief: as §1

O=C(/C=C/c1ccccc1)O[C@H](c1ccccc1)[C@@H]1O[C@@H]2CC(=O)O[C@@H]2[C@H]1O
Activity (SF-539): Active
Activity (HOP-62): Active
Activity (SNB-75): Active
Activity (IGROV-1): Active
Activity (TK-10): Active
Activity (OVCAR-5): Active
Activity (Malme-3M): Active
Activity (SF-268): Active
Activity (HOP-92): Active
Activity (HT-29): Active
Activity (RPMI-8226): Active
Activity (KM12): Active
Activity (HCT-15): Active
Activity (MDA-MB-435): Active
Activity (A498): Active
Activity (SN12C): Active
Activity (SK-OV-3): Active
Activity (Hs-578T): Active
Activity (SK-MEL-5): Active
Activity (NCI-H322M): Active
Activity (HCT-116): Active
Activity (RXF 393): Active
Activity (LOX IMVI): Active
Activity (U-251): Active
Activity (HCC 2998): Active
Activity (NCI-H460): Active
Activity (DU-145): Active
Activity (M14): Active
Activity (NCI-H226): Active
Activity (NCI-H23): Active
Activity (SW-620): Active
Activity (NCI-H522): Active
Activity (CCRF-CEM): Active
Activity (A549): Active
Activity (T47D): Active
Activity (SK-MEL-2): Active
Activity (SF-295): Active
Activity (OVCAR-4): Active
Activity (MDA-MB-468): Active
Activity (MOLT-4): Active
Activity (UACC-62): Active
Activity (HL-60(TB)): Active
Activity (ACHN): Active
Activity (SK-MEL-28): Active

CC(=O)O[C@H](C)[C@H]1O[C@H]2CC(=O)O[C@H]2[C@@H]1O
Activity (SF-539): inactive
Activity (HOP-62): inactive
Activity (SNB-75): inactive
Activity (IGROV-1): inactive
Activity (TK-10): inactive
Activity (OVCAR-5): inactive
Activity (Malme-3M): inactive
Activity (SF-268): inactive
Activity (HOP-92): inactive
Activity (HT-29): inactive
Activity (RPMI-8226): inactive
Activity (KM12): inactive
Activity (HCT-15): inactive
Activity (MDA-MB-435): inactive
Activity (A498): inactive
Activity (SN12C): inactive
Activity (SK-OV-3): inactive
Activity (Hs-578T): inactive
Activity (SK-MEL-5): inactive
Activity (NCI-H322M): inactive
Activity (HCT-116): inactive
Activity (RXF 393): inactive
Activity (LOX IMVI): inactive
Activity (U-251): inactive
Activity (HCC 2998): inactive
Activity (NCI-H460): inactive
Activity (DU-145): inactive
Activity (M14): inactive
Activity (NCI-H226): inactive
Activity (NCI-H23): inactive
Activity (SW-620): inactive
Activity (NCI-H522): inactive
Activity (CCRF-CEM): inactive
Activity (A549): inactive
Activity (T47D): inactive
Activity (SK-MEL-2): inactive
Activity (SF-295): inactive
Activity (OVCAR-4): inactive
Activity (MDA-MB-468): inactive
Activity (MOLT-4): inactive
Activity (UACC-62): inactive
Activity (HL-60(TB)): inactive
Activity (ACHN): inactive
Activity (SK-MEL-28): inactive

O=C1C[C@H]2O[C@H]([C@H](O)c3ccccc3)[C@H](O)[C@H]2O1
Activity (SF-539): Active
Activity (HOP-62): Active
Activity (SNB-75): Active
Activity (IGROV-1): Active
Activity (TK-10): Active
Activity (OVCAR-5): Active
Activity (Malme-3M): Active
Activity (SF-268): Active
Activity (HOP-92): Active
Activity (HT-29): Active
Activity (RPMI-8226): Active
Activity (KM12): Active
Activity (HCT-15): Active
Activity (MDA-MB-435): Active
Activity (A498): Active
Activity (SN12C): Active
Activity (SK-OV-3): Active
Activity (Hs-578T): Active
Activity (SK-MEL-5): Active
Activity (NCI-H322M): Active
Activity (HCT-116): Active
Activity (RXF 393): Active
Activity (LOX IMVI): Active
Activity (U-251): Active
Activity (HCC 2998): Active
Activity (NCI-H460): Active
Activity (DU-145): Active
Activity (M14): Active
Activity (NCI-H226): Active
Activity (NCI-H23): Active
Activity (SW-620): Active
Activity (NCI-H522): Active
Activity (CCRF-CEM): Active
Activity (A549): Active
Activity (T47D): Active
Activity (SK-MEL-2): Active
Activity (SF-295): Active
Activity (OVCAR-4): Active
Activity (MDA-MB-468): Active
Activity (MOLT-4): Active
Activity (UACC-62): Active
Activity (HL-60(TB)): Active
Activity (ACHN): Active
Activity (SK-MEL-28): Active

— ChEMBL document CHEMBL4118033, “Total Synthesis, Configuration Assignment, and Cytotoxic Activity Evaluation of Protulactone A” (J Nat Prod, 2017)
